Laboratory results from PubChem BioAssay.
Inconclusive results are not listed. Active and inactive are the calls of the source.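 How the source made its calls, unless noted: active means cell viability at or below a set limit in both duplicate runs, the limit being the all-compound median minus 4 SD (cut at about 23% in these data, passing the limit was not always enough); inconclusive means no clear call, values can overlap the other calls; inactive means the rest.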

Legend:
[1] = OD615 S. cerevisiae growth inhibition, permissive medium, pilot counter-assay, permissive growth control for S. cerevisiae lifespan shortening project (AID 705;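 active means growth inhibition above 25% in both replicates, a cutoff set 3 SD above the mean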); conditions: OD615, 24 h, at 10 µM, active compounds read high
Summary of the method: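 System: Engineered DeaD yeast | Buffer or medium: SC raffinose/galactose permissive medium | Incubation: Cells pre-grown 4 h, then 24 h compound exposure, 30 °C humidified | Measured by: Absorbance (optical density) at 615 nm | Read-out: Reduction in yeast growth (OD615)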

[2] = Restrictive medium S. cerevisiae growth inhibition, OD615, pilot screen of yeast lifespan reduction project, restrictive growth control (AID 706;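 active means growth inhibition above a set limit, 3 SD over mean compound inhibition, in both replicates, cut at about 43% in these data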;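 further: modified DeaD lifespan yeast strain shifted to restrictive glucose medium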); conditions: OD615, 48 h, at 10 µM, active compounds read high
Summary of the method: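 Material: modified S. cerevisiae; Medium: glucose-based CSMM-D restrictive medium; Compound dosing: one concentration, 10 µM final, 0.25% DMSO; Incubation: 48 h compound exposure at 30 °C; Measured by: OD615.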

[3] = viability gain of MRP-1-high H69AR cells under doxorubicin, pilot screen, MRP-1 activator project, CellTiter-Glo, duplicate (AID 807;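 active means viability increase at or above a cutoff of the median across tested compounds plus 3 SD, cut at about 8.5% in these data, passing the limit was not always enough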;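 further: compound pretreatment 18-22 h then 72 h combined with doxorubicin; 0% = doxorubicin alone and 100% = vehicle without doxorubicin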); conditions: H69AR viability with doxorubicin, CellTiter-Glo luminescence; at 10 µM; active compounds read high
[4] = growth suppression of beta-catenin knockout HCT116, pilot screen, human colon tumor cells (AID 823); conditions: CellTiter-Glo, 60 h, at 10 µM, active compounds read low;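 further: 0% = wells killed by 20 µM Hyamine and 100% = untreated DMSO cell wells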
[5] = growth suppression of PTEN-deleted HCT116, pilot screen, cell-based, HCT116 clonal line, CellTiter-Glo (AID 824;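 active means viability at or below 27.92% in each of two runs, the all-compound median minus 4 SD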;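 further: 0% = 20 µM Hyamine control and 100% = vehicle cell control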); conditions: 60 h, at 10 µM, active compounds read low
[6] = inhibitors of the yeast RAM network, pilot screen, dse1pr::URA3 reporter, 5-FOA selection (AID 869;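 active means inhibition over a set limit, the all-compound mean plus 3 SD, in both replicate runs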;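 further: 0% = DMSO wells with no growth and 100% = 10 µM 1-NA-PP1 with full growth; RAM network block rescues cells from 5-FOA so hits raise OD615 growth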); conditions: S. cerevisiae dse1pr::URA3 5-FOA growth, OD615, 2 d; at 10 µM; active compounds read high; strain carries analog-sensitive mutant Cbk1 kinase
[7] = RAM signaling pathway blockade in yeast – S. cerevisiae, Pdr1DBD-CYC8 efflux-inhibited sensitized strain, primary screen (AID 1298;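 active means RAM network inhibition above 8.4% in each of two replicates, 3 SD over the compound average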;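 further: 0% = DMSO untreated cells without growth and 100% = 10 µM 1-NA-PP1 full growth; higher means more yeast growth rescued from 5-FOA killing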); conditions: S. cerevisiae cbk1-as DSE1-URA3 strain, 5-FOA growth OD615, 2 d; at 50 µM; active compounds read high

COC(=O)c1ccc(CSc2ncn[nH]2)o1
inactive: growth inhibition [1] -2.62% | growth inhibition [2] 3.27% | viability increase [3] 0.51% | viability [4] 94.7% | viability [5] 97.5% | inhibition [6] 0.395% | RAM network inhibition [7] 3.38%

COC(=O)c1ccc2c(=O)n3c(nc2c1)SCC(c1ccccc1)=N3
inactive: growth inhibition [1] 2.69% | growth inhibition [2] -0.25% | viability increase [3] -1.81% | viability [4] 95.1% | viability [5] 94.8% | inhibition [6] 2.39% | RAM network inhibition [7] 10.7%

COC(=O)c1c(NC(=O)C2CC2)sc2c1CCN(C(C)=O)C2
inactive: growth inhibition [1] -10.8% | growth inhibition [2] -31.3% | viability increase [3] -0.44% | viability [4] 105% | viability [5] 91.6% | inhibition [6] 1.98% | RAM network inhibition [7] -1.38%

Cn1c(C(=O)NC2CCCC2)cc2c(=O)n(C)c3ccccc3c21
inactive: growth inhibition [1] -12.6% | growth inhibition [2] 3.59% | viability increase [3] -2.84% | viability [4] 84.3% | viability [5] 87.4% | inhibition [6] 1.21% | RAM network inhibition [7] 7.72%

CCc1ccccc1N1CC23C=CC(O2)C(C(=O)OCC(C)C)C3C1=O (configuration not stated)
inactive: growth inhibition [1] -14.3% | growth inhibition [2] -12.6% | viability increase [3] -0.48% | viability [4] 93.7% | viability [5] 89.6% | inhibition [6] 0.385% | RAM network inhibition [7] 0.42%

CN1CCc2c(sc(NC(=O)c3ccc(S(=O)(=O)N4CCOCC4)cc3)c2C(N)=O)C1
inactive: growth inhibition [1] -5.07% | growth inhibition [2] -4.6% | viability increase [3] -0.65% | viability [4] 111% | viability [5] 103% | inhibition [6] -0.19% | RAM network inhibition [7] 7.28%

O=C(C1CCN(S(=O)(=O)c2cccc3cccnc23)CC1)N1CCn2c1nc1ccccc12
inactive: growth inhibition [1] -1.95% | growth inhibition [2] -3.35% | viability increase [3] -1.86% | viability [4] 87.7% | viability [5] 83.2% | inhibition [6] 2.52% | RAM network inhibition [7] -1.55%

CC(=NCc1ccccc1)C1=C(O)COC1=O
inactive: growth inhibition [1] 5.52% | growth inhibition [2] 8.4% | viability increase [3] -1.47% | viability [4] 100% | viability [5] 92.7% | inhibition [6] 1.06% | RAM network inhibition [7] 4.28%

CCOC(=O)C1CCCN(C(=O)CN(c2ccc(OC)cc2)S(=O)(=O)c2c(C)noc2C)C1 (configuration not stated)
inactive: growth inhibition [1] -7.31% | growth inhibition [2] -7.06% | viability increase [3] -2.84% | viability [4] 102% | viability [5] 93.8% | inhibition [6] 1.58% | RAM network inhibition [7] 1.13%

COc1ccc(C(=O)Nc2ccc(Cl)cc2C(=O)NCc2ccco2)cc1OC
inactive: growth inhibition [1] -0.55% | growth inhibition [2] -8.55% | viability increase [3] -4.93% | viability [4] 73.4% | viability [5] 68.9% | inhibition [6] 0.625% | RAM network inhibition [7] 7.76%

CCOC(=O)c1cccc(NC(=O)CCS(=O)(=O)c2cccc3nsnc23)c1
inactive: growth inhibition [1] -0.82% | growth inhibition [2] -22% | viability increase [3] -3.74% | viability [4] 100% | viability [5] 97% | inhibition [6] 0.99% | RAM network inhibition [7] 2.43%

CC1(C)CC2CC(C)(CN2C(=O)c2cc(-c3ccccc3O)on2)C1 (configuration not stated)
inactive: growth inhibition [1] -11.4% | growth inhibition [2] -4.57% | viability increase [3] -5.87% | viability [4] 75.5% | viability [5] 61.9% | inhibition [6] 2.44% | RAM network inhibition [7] 6.15%

CC1CCCCN1CCCNC(=O)C1CCN(c2nc3ccccc3o2)CC1 (configuration not stated)
inactive: growth inhibition [1] -2.48% | growth inhibition [2] -4.11% | viability increase [3] -0.83% | viability [4] 99.9% | viability [5] 97.8% | inhibition [6] 0.5% | RAM network inhibition [7] 3.1%

Cc1ccc(-c2nnc3ccc(SC(C)C(=O)O)nn23)cc1 (configuration not stated)
active: growth inhibition [2] 60.9%
inactive: growth inhibition [1] 13.9% | viability increase [3] -1.29% | viability [4] 99.1% | viability [5] 97.8% | inhibition [6] 2.31% | RAM network inhibition [7] 3.9%

O=C(O)COc1ccc2c(c1)OCCO2
inactive: growth inhibition [1] -7.81% | growth inhibition [2] -2.33% | viability increase [3] 0.55% | viability [4] 99.2% | viability [5] 107% | inhibition [6] 1.04% | RAM network inhibition [7] -0.47%

CCCN(CCC)CCNC(=O)Cn1cnc2sc(C)c(S(=O)(=O)N3CCOCC3)c2c1=O
inactive: growth inhibition [1] -0.07% | growth inhibition [2] -5.45% | viability increase [3] -2.63% | viability [4] 95.3% | viability [5] 98% | inhibition [6] 0.875% | RAM network inhibition [7] 2.96%
